According to ChEMBL document CHEMBL1268815, “Modulating the development of E. coli biofilms with 2-aminoimidazoles” (Bioorg Med Chem Lett, 2010):

What was measured:
Escherichia coli K-12 [1] = assay: Effect on Escherichia coli K-12 ER2738 biofilm formation at 400 uM after 24 hrs by crystal violet reporter assay relative to control; assay type: functional; settings: ER2738, 24 h
Outline: (§1)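 Initial single-concentration screen for effect on biofilm development. Bacteria were incubated statically with or without compound for 24 h. Medium and planktonic cells were removed and wells were water-washed. Attached biofilm was stained with crystal violet, washed, and the stain was solubilized in ethanol and read at A540. Results were expressed relative to untreated control as means of three experiments.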

Acinetobacter baumannii = assay: Effect on Acinetobacter baumannii biofilm formation at 400 uM after 24 hrs by crystal violet reporter assay relative to control; assay type: functional; settings: read-out: INH; outline: as §1
[2] = Toxicity in sheep RBC assessed as induction of hemolysis; assay type: cell-based, Ovis aries; settings: erythrocyte
Escherichia coli K-12 [3] = assay: Effect on Escherichia coli K-12 ER2738 biofilm formation by crystal violet reporter assay relative to control; assay type: functional, organism-based
Outline: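 E. coli biofilm development was measured under static conditions by crystal violet reporter assay. Cultures were grown with or without compound for 24 h, then planktonic cells and medium were removed and wells were water-washed. Biofilm was stained with crystal violet, and the retained dye was ethanol-solubilized and quantified at A540 against untreated control.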

Escherichia coli K-12 [4] = assay: Dispersion of preformed Escherichia coli K-12 ER2738 biofilm by crystal violet reporter assay relative to control

SMILES	inhibition at 400 µM (Escherichia coli K-12 [1]) [%]	inhibition at 400 µM (Acinetobacter baumannii) [%]	also measured
Nc1nc(CCCc2cn(CC(=O)NCCc3ccccc3)nn2)c[nH]1	-41.8	20.8	
CCCCCCNC(=O)Cn1cc(CCCc2c[nH]c(N)n2)nn1	-30.3	31.4	
Nc1nc(CCCc2cn(CC(=O)NCCCc3ccccc3)nn2)c[nH]1	-176	23.2	
COc1ccc(NC(=O)Cn2cc(CCCc3c[nH]c(N)n3)nn2)cc1	-169		
COc1ccc(CCNC(=O)Cn2cc(CCCc3c[nH]c(N)n3)nn2)cc1.Cl		8.5	Activity [2]: > 800 µM
Nc1nc(CCCc2cn(CC(=O)NC3CCCC3)nn2)c[nH]1	-47.8	15.9	
Nc1nc(CCCCCc2cn(CC(=O)NCCc3ccccc3)nn2)c[nH]1	-174		
CCCCCCCCCCNC(=O)Cn1cc(CCCc2c[nH]c(N)n2)nn1.Cl	90.8	28.3	IC50 (Escherichia coli K-12 [3]): 36.9 µM; Activity [2]: 487 µM; EC50 (Escherichia coli K-12 [4]; Escherichia coli, ER2738, read-out: EC50): 120 µM
CC(C)(C)NC(=O)Cn1cc(CCCc2c[nH]c(N)n2)nn1	17.6	21.2	
Cl.Nc1nc(CCCc2cn(CC(=O)NCc3ccccc3)nn2)c[nH]1		19.5	Activity [2]: > 800 µM
CCCCCCCCCCNC(=O)Cn1cc(CCCCCc2c[nH]c(N)n2)nn1	58.9		
CC(C)NC(=O)Cn1cc(CCCc2c[nH]c(N)n2)nn1	-127	13.6	
Nc1nc(CCCc2cn(CC(=O)N3CCCC3)nn2)c[nH]1	2.6	6.2	
Nc1nc(CCCc2cn(CC(=O)N3CCOCC3)nn2)c[nH]1	-183	30.3	
CCCCCCCCCCCCCCNC(=O)Cn1cc(CCCc2c[nH]c(N)n2)nn1	57.8	36.4	
Nc1nc(CCCCCc2cn(CC(=O)Nc3ccccc3)nn2)c[nH]1	-143		
Nc1nc(CCCc2cn(CC(=O)Nc3ccccc3)nn2)c[nH]1	-142	23	
COc1ccc(CNC(=O)Cn2cc(CCCc3c[nH]c(N)n3)nn2)cc1	-19.9	17.5	
CCCCCCCCNC(=O)Cn1cc(CCCCCc2c[nH]c(N)n2)nn1.Cl			IC50 (Escherichia coli K-12 [3]): 13 µM; Activity [2]: 675 µM; EC50 (Escherichia coli K-12 [4]): Not Active
Nc1nc(CCCc2cn(CC(=O)NC3CCCCC3)nn2)c[nH]1	-169		
